Measurements taken from ChEMBL document CHEMBL1121573, “2-(Aminomethyl)phenols, a new class of saluretic agents. 1. Effects of nuclear substitution” (J Med Chem, 1980).

Key:
Rattus norvegicus [1] = assay: Oral diuretic activity was evaluated by measuring Na+ excretion in Rat at 9 mg/kg […] ( 0-5 hr); assay type: ADME, organism-based, Urine; parameters: dose 9 mg/kg; settings: in vivo, ip
Outline: (§1)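 Female Charles-River rats (150–170 g) were kept overnight on a sugar diet with water ad libitum. Compound was dissolved in DMF, then diluted with water containing Tween 80 (3 drops/100 mL) to a final 4% DMF, and given po in 5.0 mL. Rats were housed three per metabolism cage. Urine from 0–5 h was analysed for Na+, K+ and Cl−, with concurrent placebo controls. Values are mequiv × 100 per cage, geometric mean of three cages per dose.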

Canis familiaris [2] = assay: Oral diuretic activity was evaluated by measuring Na+ excretion in dog at 10 mg/kg after […] ( 0-6 hr); assay type: ADME, organism-based, Canis lupus familiaris, Urine; parameters: dose 10 mg/kg; settings: in vivo
Outline: (§2)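 Dogs; spontaneous urine was pooled with bladder urine drained by catheter at the end of 6 h. Urine volume was measured, and aliquots were assayed for Na+, K+ and Cl− by standard methods. Values are geometric means, expressed as mequiv over 0–6 h.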

Canis familiaris [3] = assay: Oral diuretic activity was evaluated by measuring Na+ excretion in dog at 1 mg/kg after ip administration ( 0-6 hr); assay type: ADME, organism-based, Canis lupus familiaris, Urine; parameters: dose 1 mg/kg, route intraperitoneal; settings: in vivo
Outline: (§3)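 Spontaneous urine was pooled with bladder urine collected by catheterization at 6 h. Volume was measured and Na+, K+ and Cl− were determined by standard methods. Values are geometric means.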

Canis familiaris [4] = assay: Oral diuretic activity was evaluated by measuring Na+ excretion in dog at 20 mg/kg after […] ( 0-6 hr); assay type: ADME, organism-based, Canis lupus familiaris, Urine; parameters: dose 20 mg/kg; settings: in vivo; outline: as §2
Canis familiaris [5] = assay: Oral diuretic activity was evaluated by measuring K+ excretion in dog at 5 mg/kg after ip administration ( 0-6 hr); assay type: ADME, organism-based, Canis lupus familiaris, Urine; parameters: dose 5 mg/kg, route intraperitoneal; settings: in vivo; outline: as §3
Rattus norvegicus [6] = assay: Oral diuretic activity was evaluated by measuring Na+ excretion in Rat at 27 mg/kg after […] ( 0-5 hr); assay type: ADME, organism-based, Urine; parameters: dose 27 mg/kg; outline: as §1
Rattus norvegicus [7] = assay: Oral diuretic activity was evaluated by measuring Na+ excretion in Rat at 81 mg/kg […] ( 0-5 hr); assay type: ADME, organism-based, Urine; parameters: dose 81 mg/kg; outline: as §1
Canis familiaris [8] = assay: Oral diuretic activity was evaluated by measuring Na+ excretion in dog at 5 mg/kg after ip administration ( 0-6 hr); assay type: ADME, organism-based, Canis lupus familiaris, Urine; parameters: dose 5 mg/kg, route intraperitoneal; settings: in vivo
Outline: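 Urine collected over 0–6 h: spontaneous voids were pooled with bladder urine taken by catheterization at 6 h. Urine volume was measured, and aliquots were analysed for Na+, K+ and Cl− by standard methods. Electrolyte excretion is reported as geometric means.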

Rattus norvegicus [9] = assay: Oral diuretic activity was evaluated by measuring K+ excretion in Rat at 3 mg/kg after […] ( 0-5 hr); assay type: ADME, organism-based, Urine; parameters: dose 3 mg/kg
Outline: (§4)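 Female Charles-River rats (150–170 g) were kept overnight on a sugar diet with water ad libitum. Test substance was dissolved in DMF and diluted with water containing Tween 80 to a final 4% DMF vehicle, then given po in 5.0 mL. Rats were housed three per metabolism cage, and 0–5 h urine was assayed for Na⁺, K⁺ and Cl⁻ alongside concurrent placebo groups. Values are mequiv × 100 per cage, geometric means of three cages per dose.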

Rattus norvegicus [10] = assay: Oral diuretic activity was evaluated by measuring K+ excretion in Rat at 81 mg/kg […] ( 0-5 hr); assay type: ADME, organism-based, Urine; parameters: dose 81 mg/kg; outline: as §4
Rattus norvegicus [11] = assay: Oral diuretic activity was evaluated by measuring K+ excretion in Rat at 9 mg/kg […] ( 0-5 hr); assay type: ADME, organism-based, Urine; parameters: dose 9 mg/kg; outline: as §4
Canis familiaris [12] = assay: Oral diuretic activity was evaluated by measuring K+ excretion in dog at 10 mg/kg after ip administration ( 0-6 hr); assay type: ADME, organism-based, Canis lupus familiaris, Urine; parameters: dose 10 mg/kg, route intraperitoneal; settings: in vivo; outline: as §3
Canis familiaris [13] = assay: Oral diuretic activity was evaluated by measuring K+ excretion in dog at 1 mg/kg after ip administration ( 0-6 hr); assay type: ADME, organism-based, Canis lupus familiaris, Urine; parameters: dose 1 mg/kg, route intraperitoneal; settings: in vivo; outline: as §3
Canis familiaris [14] = assay: Oral diuretic activity was evaluated by measuring K+ excretion in dog at 20 mg/kg after ip administration ( 0-6 hr); assay type: ADME, organism-based, Canis lupus familiaris, Urine; parameters: dose 20 mg/kg, route intraperitoneal; settings: in vivo; outline: as §3
Rattus norvegicus [15] = assay: Evaluated for salidiuretic activity measured as sodium ion excretion in Rat, administered orally at a dose of 50 mg/kg; assay type: functional, Urine; parameters: unit not given beside the values; settings: route oral
Outline: (§5)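 Female Charles-River rats (150–170 g), overnight on sugar diet with water ad libitum. Compound dissolved in DMF, diluted with water containing Tween 80 (final 4% DMF), given po in 5.0 mL; concurrent vehicle placebo. Three rats per metabolism cage; 0–5 h urine analysed for Na+, K+, Cl-. Values: mequiv × 100 per cage, geometric means of three cages per dose; scored 0–6 by Na+.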

[16] = Compound administered orally at a dose of 5 mg/kg was evaluated for salidiuretic activity measured as sodium ion excretion in Rat; assay type: organism-based; parameters: dose 5 mg/kg; settings: Urine; outline: as §5
Rattus norvegicus [17] = assay: Compound administered orally at a dose of 81 mg/kg was evaluated for salidiuretic activity measured as sodium ion excretion in Rat; assay type: ADME, organism-based, Urine; parameters: dose 81 mg/kg, route oral; unit not given beside the values; settings: in vivo, po; outline: as §5
Canis familiaris [18] = assay: Oral diuretic activity was evaluated by measuring Cl- excretion in dog at 5 mg/kg after […] ( 0-6 hr); assay type: ADME, organism-based, Canis lupus familiaris, Urine; parameters: dose 5 mg/kg, route intraperitoneal; settings: in vivo
Rattus norvegicus [19] = assay: Oral diuretic activity was evaluated by measuring K+ excretion in Rat at 27 mg/kg after […] ( 0-5 hr); assay type: ADME, organism-based, Urine; parameters: dose 27 mg/kg; settings: in vivo; outline: as §4
Canis familiaris [20] = assay: Compound administered intravenously at a dose of 5 mg/kg was evaluated for salidiuretic activity measured as sodium ion excretion in Dog; Value ranges from 800-899; assay type: ADME, organism-based, Canis lupus familiaris, Urine; parameters: dose 5 mg/kg, route intravenous; unit not given beside the values; settings: in vivo, iv
Outline: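 Conditioned female mongrel dogs, postabsorptive, water-loaded (500 mL po) 1 h before sodium pentobarbital anesthesia (30 mg/kg iv). Bladder catheter; creatinine 4 g sc; phosphate–mannitol buffer pH 7.4 infused (3.0 mL/min) throughout. […] Urine Na+ measured; response scored 0–6.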

[21] = Evaluated for salidiuretic activity measured as sodium ion excretion in Rat, administered orally at a dose of 16.5 mg/kg; assay type: organism-based; parameters: dose 16.5 mg/kg; settings: Urine; outline: as §5
Rattus norvegicus [22] = assay: Oral diuretic activity was evaluated by measuring Cl- excretion in Rat at 27 mg/kg after […] ( 0-5 hr); assay type: ADME, organism-based, Urine; parameters: dose 27 mg/kg, route intraperitoneal; settings: in vivo
Rattus norvegicus [23] = assay: Oral diuretic activity was evaluated by measuring Cl- excretion in Rat at 3 mg/kg after […] ( 0-5 hr); assay type: ADME, organism-based, Urine; parameters: dose 3 mg/kg, route intraperitoneal; settings: in vivo
Rattus norvegicus [24] = assay: Oral diuretic activity was evaluated by measuring Cl- excretion in Rat at 9 mg/kg […] ( 0-5 hr); assay type: ADME, organism-based, Urine; parameters: dose 9 mg/kg; settings: in vivo; outline: as §4
Canis familiaris [25] = assay: Oral diuretic activity was evaluated by measuring Cl- excretion in dog at 10 mg/kg after […] ( 0-6 hr); assay type: ADME, organism-based, Canis lupus familiaris, Urine; parameters: dose 10 mg/kg, route intraperitoneal; settings: in vivo
Canis familiaris [26] = assay: Oral diuretic activity was evaluated by measuring Cl- excretion in dog at 1 mg/kg after […] ( 0-6 hr); assay type: ADME, organism-based, Canis lupus familiaris, Urine; parameters: dose 1 mg/kg, route intraperitoneal; settings: in vivo
Canis familiaris [27] = assay: Oral diuretic activity was evaluated by measuring Cl- excretion in dog at 20 mg/kg after […] ( 0-6 hr); assay type: ADME, organism-based, Canis lupus familiaris, Urine; parameters: dose 20 mg/kg, route intraperitoneal; settings: in vivo
Rattus norvegicus [28] = assay: Maximum fall in mean arterial blood pressure was measured in SH rats when compound was administered at 20 mg/kg perorally; assay type: functional; settings: route oral
Rattus norvegicus [29] = assay: Oral diuretic activity was evaluated by measuring Cl- excretion in Rat at 81 mg/kg after […] ( 0-5 hr); assay type: ADME, organism-based, Urine; parameters: dose 81 mg/kg, route intraperitoneal; settings: in vivo
Rattus norvegicus [30] = assay: Oral diuretic activity was evaluated by measuring Na+ excretion in Rat at 3 mg/kg […] ( 0-5 hr); assay type: ADME, organism-based, Urine; parameters: dose 3 mg/kg; settings: in vivo, ip; outline: as §1

For `Cl.NCc1c(O)c(Cl)cc(Cl)c1Cl`, the Diuretic activity (Rattus norvegicus [1]) was 0.94, the Diuretic activity (Canis familiaris [2]) was 20.64 and the Diuretic activity (Canis familiaris [3]) was 5.25. It also gave a Diuretic activity (Canis familiaris [4]) of 37.25, a Diuretic activity (Canis familiaris [5]) of 4.5 and a Diuretic activity (Rattus norvegicus [6]) of 1.89. It also gave a Diuretic activity (Rattus norvegicus [7]) of 2.77, a Diuretic activity (Canis familiaris [8]) of 14.75 and a Diuretic activity (Rattus norvegicus [9]) of 0.25. For the same molecule, the Diuretic activity (Rattus norvegicus [10]) was 0.6, the Diuretic activity (Rattus norvegicus [11]) was 0.32 and the Diuretic activity (Canis familiaris [12]) was 5. It also gave a Diuretic activity (Canis familiaris [13]) of 2.25, a Diuretic activity (Canis familiaris [14]) of 8.25 and a Diuretic activity (Rattus norvegicus [15]) of 2.4. For the same molecule, the Diuretic activity [16] was 0.5, the Diuretic activity (Rattus norvegicus [17]) was 2.9 and the Diuretic activity (Canis familiaris [18]) was 19.63. For the same molecule, the Diuretic activity (Rattus norvegicus [19]) was 0.45, the Diuretic activity (Canis familiaris [20]) was 800 and the Diuretic activity [21] was 1.4. For the same molecule, the Diuretic activity (Rattus norvegicus [22]) was 2.36, the Diuretic activity (Rattus norvegicus [23]) was 0.46 and the Diuretic activity (Rattus norvegicus [24]) was 1.19. For the same molecule, the Diuretic activity (Canis familiaris [25]) was 27.27, the Diuretic activity (Canis familiaris [26]) was 6.5 and the Diuretic activity (Canis familiaris [27]) was 50.25. For the same molecule, the MAP (Rattus norvegicus [28]) was 18 mmHg, the Diuretic activity (Rattus norvegicus [29]) was 3.47 and the Diuretic activity (Rattus norvegicus [30]) was 0.41.
